Measurements as given in ChEMBL document CHEMBL4257453, “Identification of karanjin isolated from the Indian beech tree as a potent CYP1 enzyme inhibitor with cellular efficacy via screening of a natural product repository” (Medchemcomm, 2018).

Tests used:
CYP1A1 [1] = target: T1, CYP1A1 (Homo sapiens, UniProt P04798); experiment: Inhibition of recombinant human CYP1A1 expressed in baker's yeast-derived microsomes (Sacchrosomes) at 10 uM using 7-ethoxyresorufin substrate by EROD assay relative to control; conditions: probe 7-ethoxyresorufin
T1 sequence (P04798 whole entry): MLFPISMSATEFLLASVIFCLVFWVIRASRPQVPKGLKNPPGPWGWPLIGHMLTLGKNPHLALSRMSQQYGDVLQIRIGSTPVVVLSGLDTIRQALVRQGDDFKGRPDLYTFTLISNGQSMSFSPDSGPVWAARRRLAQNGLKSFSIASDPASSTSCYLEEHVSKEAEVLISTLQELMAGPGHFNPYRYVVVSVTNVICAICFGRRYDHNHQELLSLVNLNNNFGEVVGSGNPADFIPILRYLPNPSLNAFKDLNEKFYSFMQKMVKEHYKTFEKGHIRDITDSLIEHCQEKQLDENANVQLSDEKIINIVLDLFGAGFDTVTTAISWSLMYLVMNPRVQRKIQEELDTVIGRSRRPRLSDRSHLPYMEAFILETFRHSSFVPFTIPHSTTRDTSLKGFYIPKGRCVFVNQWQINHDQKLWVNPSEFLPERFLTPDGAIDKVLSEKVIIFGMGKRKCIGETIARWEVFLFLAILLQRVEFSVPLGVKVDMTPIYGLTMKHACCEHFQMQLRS
Summary of the method: (§1)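 Yeast microsomes carrying recombinant CYP (Sacchrosomes). Substrates per isoform are 7-ethoxyresorufin, 3-cyano-7-ethoxycoumarin, EOMCC or dibenzylfluorescein, read as endpoint fluorescence. Background from compound-only wells without enzyme is subtracted. Independent triplicate runs; α-naphthoflavone positive control.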

CYP3A4 = CYP3A4 (Homo sapiens, UniProt P08684); experiment: Inhibition of recombinant human CYP3A4 expressed in baker's yeast-derived microsomes (Sacchrosomes) at 10 uM using dibenzylfluorescein substrate by EROD assay relative to control; assay type: ADME; conditions: probe dibenzylfluorescein
Sequence of CYP3A4 (P08684 whole entry): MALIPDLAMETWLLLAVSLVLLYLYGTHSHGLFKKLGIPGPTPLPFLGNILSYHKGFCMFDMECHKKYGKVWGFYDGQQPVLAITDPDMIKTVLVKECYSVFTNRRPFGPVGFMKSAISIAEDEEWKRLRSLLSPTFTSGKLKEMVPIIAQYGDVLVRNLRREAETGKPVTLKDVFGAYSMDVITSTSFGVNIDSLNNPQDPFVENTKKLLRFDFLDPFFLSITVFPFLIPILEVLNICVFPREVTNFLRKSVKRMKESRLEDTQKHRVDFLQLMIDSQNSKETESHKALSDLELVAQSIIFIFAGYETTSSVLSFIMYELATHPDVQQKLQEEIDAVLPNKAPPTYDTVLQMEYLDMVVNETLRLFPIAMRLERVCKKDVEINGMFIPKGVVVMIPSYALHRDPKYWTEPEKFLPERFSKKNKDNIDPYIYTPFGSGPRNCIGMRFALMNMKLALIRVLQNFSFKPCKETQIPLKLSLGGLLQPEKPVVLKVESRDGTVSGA
Summary of the method: as §1, with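 “(Sacchrosomes). […]” for “(Sacchrosomes).”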

Cytochrome P450 2C19 = Cytochrome P450 2C19 (Homo sapiens, UniProt P33261); experiment: Inhibition of human recombinant CYP2C19 expressed in HEK293 cells using 3-cyano-7-ethoxycoumarin substrate substrate preincubated for 30 mins followed by substrate addition and measured after 60 mins by fluorescence assay relative to control; assay type: ADME, cell-based
Sequence of Cytochrome P450 2C19 (P33261 whole entry): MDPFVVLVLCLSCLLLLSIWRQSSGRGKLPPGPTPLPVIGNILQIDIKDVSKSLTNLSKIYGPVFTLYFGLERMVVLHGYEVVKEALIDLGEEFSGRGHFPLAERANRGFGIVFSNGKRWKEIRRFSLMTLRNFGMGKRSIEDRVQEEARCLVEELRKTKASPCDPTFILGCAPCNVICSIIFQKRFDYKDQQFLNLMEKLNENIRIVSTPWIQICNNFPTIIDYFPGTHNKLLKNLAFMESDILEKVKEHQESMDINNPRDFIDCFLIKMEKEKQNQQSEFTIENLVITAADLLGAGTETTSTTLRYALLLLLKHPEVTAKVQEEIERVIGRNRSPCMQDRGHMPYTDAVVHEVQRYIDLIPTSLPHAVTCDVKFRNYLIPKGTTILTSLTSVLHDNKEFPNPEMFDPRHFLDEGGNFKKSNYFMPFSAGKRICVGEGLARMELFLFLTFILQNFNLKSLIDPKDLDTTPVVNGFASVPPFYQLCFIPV
Summary of the method: (§2)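 HEK293 cells adapted to suspension and transiently transfected with pcDNA3.1 plasmids carrying the individual CYP; 100×10^3 cells per well in triplicate. […] Fluorogenic substrate is then added at 5 μM and fluorescence read for 60 min.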

CYP2D6 = CYP2D6 (Homo sapiens, UniProt P10635); experiment: Inhibition of recombinant human CYP2D6 expressed in baker's yeast-derived microsomes (Sacchrosomes) at 10 uM using 7-ethoxy-methyloxy-3-cyanocoumarin substrate by EROD assay relative to control; assay type: ADME; conditions: probe 7-ethoxy-methyloxy-3-cyanocoumarin
Sequence of CYP2D6 (P10635 whole entry): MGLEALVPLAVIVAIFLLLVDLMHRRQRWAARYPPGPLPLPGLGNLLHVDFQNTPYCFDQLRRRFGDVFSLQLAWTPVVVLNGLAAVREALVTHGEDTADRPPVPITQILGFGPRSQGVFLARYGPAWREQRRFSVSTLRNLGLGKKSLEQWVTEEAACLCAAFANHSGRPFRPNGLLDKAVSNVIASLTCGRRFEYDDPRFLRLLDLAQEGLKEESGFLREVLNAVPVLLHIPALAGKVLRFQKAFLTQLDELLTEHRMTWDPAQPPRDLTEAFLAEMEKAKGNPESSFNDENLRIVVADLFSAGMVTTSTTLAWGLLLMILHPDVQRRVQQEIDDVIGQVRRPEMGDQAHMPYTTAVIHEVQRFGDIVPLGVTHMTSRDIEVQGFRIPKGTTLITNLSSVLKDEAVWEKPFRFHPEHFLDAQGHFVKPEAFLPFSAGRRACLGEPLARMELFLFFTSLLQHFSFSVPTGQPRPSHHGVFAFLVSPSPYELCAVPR
Summary of the method: as §1, with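 “(Sacchrosomes). […]” for “(Sacchrosomes).”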

CYP2C9 = CYP2C9 (Homo sapiens, UniProt P11712); experiment: Inhibition of recombinant human CYP2C9 expressed in baker's yeast-derived microsomes (Sacchrosomes) at 10 uM using 3-cyano-7-ethoxycoumarin substrate by EROD assay relative to control; assay type: ADME; conditions: probe 3-cyano-7-ethoxycoumarin
Sequence of CYP2C9 (P11712 whole entry): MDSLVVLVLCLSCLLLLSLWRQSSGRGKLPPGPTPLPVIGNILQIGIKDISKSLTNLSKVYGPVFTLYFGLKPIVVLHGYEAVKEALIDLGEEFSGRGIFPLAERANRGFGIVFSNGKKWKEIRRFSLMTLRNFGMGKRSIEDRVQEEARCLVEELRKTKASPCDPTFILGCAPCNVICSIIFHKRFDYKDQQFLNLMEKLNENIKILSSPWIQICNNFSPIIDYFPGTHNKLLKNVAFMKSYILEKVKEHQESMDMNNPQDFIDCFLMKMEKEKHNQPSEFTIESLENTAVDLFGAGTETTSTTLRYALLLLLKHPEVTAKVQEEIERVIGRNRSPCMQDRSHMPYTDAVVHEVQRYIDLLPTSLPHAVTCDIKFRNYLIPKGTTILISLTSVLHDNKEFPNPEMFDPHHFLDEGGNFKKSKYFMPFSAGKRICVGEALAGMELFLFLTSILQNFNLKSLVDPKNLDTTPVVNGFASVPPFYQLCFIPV
Summary of the method: as §1, with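 “(Sacchrosomes). […]” for “(Sacchrosomes).”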

Cytochrome P450 3A4 = Cytochrome P450 3A4 (Homo sapiens, UniProt P08684); experiment: Inhibition of human recombinant CYP3A4 expressed in HEK293 cells using dibenzylfluorescein substrate substrate preincubated for 30 mins followed by substrate addition and measured after 60 mins by fluorescence assay relative to control; assay type: ADME, cell-based
Sequence of Cytochrome P450 3A4 (P08684 whole entry): as the sequence (P08684 whole entry) above
Summary of the method: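 HEK293 cells adapted to suspension and transiently transfected with pcDNA3.1 plasmids carrying the individual CYP; 100×10^3 cells per well in triplicate. Fluorogenic substrate is then added at 5 μM and fluorescence read for 60 min.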

Cytochrome P450 2C9 = Cytochrome P450 2C9 (Homo sapiens, UniProt P11712); experiment: Inhibition of human recombinant CYP2C9 expressed in HEK293 cells using 3-cyano-7-ethoxycoumarin substrate substrate preincubated for 30 mins followed by substrate addition and measured after 60 mins by fluorescence assay relative to control; assay type: ADME, cell-based; summary of the method: as §2
Sequence of Cytochrome P450 2C9 (P11712 whole entry): as the sequence (P11712 whole entry) above

CYP2C19 = CYP2C19 (Homo sapiens, UniProt P33261); experiment: Inhibition of recombinant human CYP2C19 expressed in baker's yeast-derived microsomes (Sacchrosomes) at 10 uM using 3-cyano-7-ethoxycoumarin substrate by EROD assay relative to control; assay type: ADME; conditions: probe 3-cyano-7-ethoxycoumarin
Sequence of CYP2C19 (P33261 whole entry): as the sequence (P33261 whole entry) above
Summary of the method: as §1, with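 “(Sacchrosomes). […]” for “(Sacchrosomes).”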

CYP1A2 = target: T2, CYP1A2 (Homo sapiens, UniProt P05177); experiment: Inhibition of recombinant human CYP1A2 expressed in baker's yeast-derived microsomes (Sacchrosomes) at 10 uM using 3-cyano-7-ethoxycoumarin substrate by EROD assay relative to control; assay type: ADME; conditions: probe 3-cyano-7-ethoxycoumarin; summary of the method: as §1
T2 sequence (P05177 whole entry): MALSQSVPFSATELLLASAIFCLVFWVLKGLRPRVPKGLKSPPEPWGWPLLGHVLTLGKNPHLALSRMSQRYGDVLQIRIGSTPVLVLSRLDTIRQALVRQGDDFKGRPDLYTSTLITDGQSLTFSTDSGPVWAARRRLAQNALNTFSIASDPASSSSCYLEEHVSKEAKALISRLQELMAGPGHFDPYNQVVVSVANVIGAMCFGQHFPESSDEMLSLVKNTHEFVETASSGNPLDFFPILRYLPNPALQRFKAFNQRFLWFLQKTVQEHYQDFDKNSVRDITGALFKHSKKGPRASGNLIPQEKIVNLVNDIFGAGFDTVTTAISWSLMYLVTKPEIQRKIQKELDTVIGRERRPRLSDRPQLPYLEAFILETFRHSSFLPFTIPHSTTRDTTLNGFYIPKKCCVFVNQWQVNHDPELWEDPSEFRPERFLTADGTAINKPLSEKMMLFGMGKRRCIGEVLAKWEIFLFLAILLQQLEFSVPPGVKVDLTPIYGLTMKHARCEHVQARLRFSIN

Cytochrome P450 2D6 = Cytochrome P450 2D6 (Homo sapiens, UniProt P10635); experiment: Inhibition of human recombinant CYP2D6 expressed in HEK293 cells using 7-ethoxy-methyloxy-3-cyanocoumarin substrate substrate preincubated for 30 mins followed by substrate addition and measured after 60 mins by fluorescence assay relative to control; assay type: ADME, cell-based; summary of the method: as §2
Sequence of Cytochrome P450 2D6 (P10635 whole entry): as the sequence (P10635 whole entry) above

Cytochrome P450 1B1 = target: T3, Cytochrome P450 1B1 (Homo sapiens, UniProt Q16678); experiment: Inhibition of human recombinant CYP1B1 expressed in HEK293 cells using 7-ethoxyresorufin substrate substrate preincubated for 30 mins followed by substrate addition and measured after 60 mins by fluorescence assay relative to control; assay type: ADME, cell-based; summary of the method: as §2
T3 sequence (Q16678 whole entry): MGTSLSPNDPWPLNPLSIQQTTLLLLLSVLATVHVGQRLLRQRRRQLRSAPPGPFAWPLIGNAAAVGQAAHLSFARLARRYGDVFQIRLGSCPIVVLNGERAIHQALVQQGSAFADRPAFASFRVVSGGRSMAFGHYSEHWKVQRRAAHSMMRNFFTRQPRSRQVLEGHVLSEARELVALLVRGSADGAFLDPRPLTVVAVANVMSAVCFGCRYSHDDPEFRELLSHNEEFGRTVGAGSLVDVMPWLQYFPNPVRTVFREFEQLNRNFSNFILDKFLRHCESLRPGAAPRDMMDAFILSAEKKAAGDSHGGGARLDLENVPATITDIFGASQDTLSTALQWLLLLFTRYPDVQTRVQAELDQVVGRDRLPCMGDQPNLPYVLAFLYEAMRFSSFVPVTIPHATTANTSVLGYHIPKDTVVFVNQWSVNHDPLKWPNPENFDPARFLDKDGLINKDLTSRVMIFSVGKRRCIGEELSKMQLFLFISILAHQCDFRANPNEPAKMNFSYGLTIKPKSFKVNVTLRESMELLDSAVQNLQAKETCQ

CYP1A1 [2] = target: T1, CYP1A1; experiment: Inhibition of human recombinant CYP1A1 expressed in HEK293 cells at 10 uM using 7-ethoxyresorufin substrate preincubated for 30 mins followed by substrate addition and measured after 60 mins by fluorescence assay relative to control; assay type: cell-based; conditions: HEK293 cells expressing human recombinant CYP1A1, probe 7-ethoxyresorufin; summary of the method: as §2
Cytochrome P450 1A1 = target: T4, Cytochrome P450 1A1 (Homo sapiens, UniProt P04798); experiment: Inhibition of human recombinant CYP1A1 expressed in HEK293 cells using 7-ethoxyresorufin substrate preincubated for 30 mins followed by substrate addition and measured after 60 mins by fluorescence assay relative to control; assay type: cell-based; summary of the method: as §2
T4 sequence (P04798 whole entry): T1 sequence (P04798 whole entry)

Cytochrome P450 1A2 = target: T5, Cytochrome P450 1A2 (Homo sapiens, UniProt P05177); experiment: Inhibition of human recombinant CYP1A2 expressed in HEK293 cells using 3-cyano-7-ethoxycoumarin substrate preincubated for 30 mins followed by substrate addition and measured after 60 mins by fluorescence assay relative to control; assay type: ADME, cell-based; summary of the method: as §2
T5 sequence (P05177 whole entry): T2 sequence (P05177 whole entry)

CYP1B1 = target: T6, CYP1B1 (Homo sapiens, UniProt Q16678); experiment: Inhibition of recombinant human CYP1B1 expressed in baker's yeast-derived microsomes (Sacchrosomes) at 10 uM using 7-ethoxyresorufin substrate by EROD assay relative to control; assay type: ADME; conditions: probe 7-ethoxyresorufin
T6 sequence (Q16678 whole entry): T3 sequence (Q16678 whole entry)
Summary of the method: as §1, with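 “(Sacchrosomes). […]” for “(Sacchrosomes).”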

For `CCOc1c2occc2cc2ccc(=O)oc12`, the inhibition at 10 µM (CYP1A1 [1]) was 89%.

In the case of `Cc1c(O)c2c(c(C(=O)/C=C/c3ccccc3)c1O)OC(C)(C)C=C2`, the inhibition at 10 µM (CYP1A1 [1]) is reported as 52%.

With `COc1ccc(-c2cc(=O)c3c(O)c(OC)c(OC)cc3o2)cc1OC` the inhibition at 10 µM (CYP3A4) was 9%, the IC50 (Cytochrome P450 2C19) was > 10 µM and the inhibition at 10 µM (CYP2D6) was 13%. The inhibition at 10 µM (CYP2C9) was 7%, the IC50 (Cytochrome P450 3A4) was > 10 µM and the IC50 (Cytochrome P450 2C9) was > 10 µM. The inhibition at 10 µM (CYP2C19) was 5%, the inhibition at 10 µM (CYP1A2) was 90% and the IC50 (Cytochrome P450 2D6) was > 10 µM. The IC50 (Cytochrome P450 1B1) was 2.5 µM, the inhibition at 1 h, 10 µM (CYP1A1 [2]) was 96% and the IC50 (Cytochrome P450 1A1) was 1.38 µM. It also gave a Ki (Cytochrome P450 1A1) of 1.42 µM, an IC50 (Cytochrome P450 1A2) of 0.9 µM and a Ki (Cytochrome P450 1A2) of 0.78 µM. For the same molecule, the inhibition at 10 µM (CYP1A1 [1]) was 80% and the inhibition at 10 µM (CYP1B1) was 70%.

Work on `C=CCOc1cc(OCC=C)c2ccc(=O)oc2c1` yielded an inhibition at 10 µM (CYP1A1 [1]) of 69%.

With `COc1c(C(=O)CC(=O)c2ccccc2)ccc2occc12` the inhibition at 10 µM (CYP3A4) was 9%, the IC50 (Cytochrome P450 2C19) was > 10 µM and the inhibition at 10 µM (CYP2D6) was 14%. For the same molecule, the inhibition at 10 µM (CYP2C9) was 0%, the IC50 (Cytochrome P450 3A4) was > 10 µM and the IC50 (Cytochrome P450 2C9) was > 10 µM. For the same molecule, the inhibition at 10 µM (CYP2C19) was 3%, the inhibition at 10 µM (CYP1A2) was 8% and the IC50 (Cytochrome P450 2D6) was > 10 µM. For the same molecule, the IC50 (Cytochrome P450 1B1) was 6.04 µM, the inhibition at 1 h, 10 µM (CYP1A1 [2]) was 85% and the IC50 (Cytochrome P450 1A1) was 2.23 µM. For the same molecule, the Ki (Cytochrome P450 1A1) was 1.96 µM, the IC50 (Cytochrome P450 1A2) was 3.16 µM and the Ki (Cytochrome P450 1A2) was 3.86 µM. It also gave an inhibition at 10 µM (CYP1A1 [1]) of 85 to 87% and an inhibition at 10 µM (CYP1B1) of 12%.

For `COc1ccc2c(c1OC)C(OC)N(C)c1c-2ccc2cc3c(cc12)OCO3` (configuration not stated), the inhibition at 10 µM (CYP3A4) was 6%, the IC50 (Cytochrome P450 2C19) was > 10 µM and the inhibition at 10 µM (CYP2D6) was 11%. For the same molecule, the inhibition at 10 µM (CYP2C9) was 4%, the IC50 (Cytochrome P450 3A4) was > 10 µM and the IC50 (Cytochrome P450 2C9) was > 10 µM. The inhibition at 10 µM (CYP2C19) was 3%, the inhibition at 10 µM (CYP1A2) was 7% and the IC50 (Cytochrome P450 2D6) was > 10 µM. It also gave an IC50 (Cytochrome P450 1B1) of 7.7 µM, an inhibition at 1 h, 10 µM (CYP1A1 [2]) of 80% and an IC50 (Cytochrome P450 1A1) of 3.03 µM. For the same molecule, the Ki (Cytochrome P450 1A1) was 3.25 µM, the IC50 (Cytochrome P450 1A2) was 8.93 µM and the Ki (Cytochrome P450 1A2) was 9.16 µM. It also gave an inhibition at 10 µM (CYP1A1 [1]) of 90% and an inhibition at 10 µM (CYP1B1) of 10%.

In the case of `CC(C)(O)C(O)COc1c2occc2cc2ccc(=O)oc12` (configuration not stated), the inhibition at 10 µM (CYP1A1 [1]) is reported as 72%.

Molecule `O=c1cc(-c2ccccc2)oc2c1ccc1ccccc12` [ALPHA-NAPHTHOFLAVONE] has an inhibition at 10 µM (CYP3A4) of 6%, an inhibition at 10 µM (CYP2D6) of 5% and an inhibition at 10 µM (CYP2C9) of 10%. For the same molecule, the inhibition at 10 µM (CYP2C19) was 9% and the inhibition at 10 µM (CYP1B1) was 96%.

Molecule `O=c1ccc2ccc3occc3c2o1` [ANGELICIN] has an inhibition at 10 µM (CYP1A1 [1]) of 80%.

In the case of `COc1ccc2cc3[n+](cc2c1OC)CCc1cc2c(cc1-3)OCO2` [BERBERINE CHLORIDE], the inhibition at 10 µM (CYP1A1 [1]) is reported as 48%.
